Molecules are shown by their SMILES.

In experiment [1] the target is Serine/threonine-protein kinase PLK1 (Homo sapiens) (UniProt P53350). Description: Binding affinity to PLK1 assessed as change in thermal denaturation at 10 uM by thermal stability shift assay. In a few lines:
(§1)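 Each compound was screened across a kinase panel by thermal stability shift assay. The read-out was the shift in protein melting temperature (ΔTm, in °C) relative to the unliganded kinase. A ΔTm of 4.0 °C served as the hit cutoff.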

The target in experiment [2] is Glycogen synthase kinase-3 beta (Homo sapiens) (UniProt P49841). The experiment in a line: Binding affinity to GSK3-beta assessed as change in thermal denaturation at 10 uM by thermal stability shift assay. A digest of the protocol:
as §1

The target in experiment [3] is T1, Serine/threonine-protein kinase haspin (Homo sapiens) (UniProt Q8TF76).
T1 sequence (whole entry): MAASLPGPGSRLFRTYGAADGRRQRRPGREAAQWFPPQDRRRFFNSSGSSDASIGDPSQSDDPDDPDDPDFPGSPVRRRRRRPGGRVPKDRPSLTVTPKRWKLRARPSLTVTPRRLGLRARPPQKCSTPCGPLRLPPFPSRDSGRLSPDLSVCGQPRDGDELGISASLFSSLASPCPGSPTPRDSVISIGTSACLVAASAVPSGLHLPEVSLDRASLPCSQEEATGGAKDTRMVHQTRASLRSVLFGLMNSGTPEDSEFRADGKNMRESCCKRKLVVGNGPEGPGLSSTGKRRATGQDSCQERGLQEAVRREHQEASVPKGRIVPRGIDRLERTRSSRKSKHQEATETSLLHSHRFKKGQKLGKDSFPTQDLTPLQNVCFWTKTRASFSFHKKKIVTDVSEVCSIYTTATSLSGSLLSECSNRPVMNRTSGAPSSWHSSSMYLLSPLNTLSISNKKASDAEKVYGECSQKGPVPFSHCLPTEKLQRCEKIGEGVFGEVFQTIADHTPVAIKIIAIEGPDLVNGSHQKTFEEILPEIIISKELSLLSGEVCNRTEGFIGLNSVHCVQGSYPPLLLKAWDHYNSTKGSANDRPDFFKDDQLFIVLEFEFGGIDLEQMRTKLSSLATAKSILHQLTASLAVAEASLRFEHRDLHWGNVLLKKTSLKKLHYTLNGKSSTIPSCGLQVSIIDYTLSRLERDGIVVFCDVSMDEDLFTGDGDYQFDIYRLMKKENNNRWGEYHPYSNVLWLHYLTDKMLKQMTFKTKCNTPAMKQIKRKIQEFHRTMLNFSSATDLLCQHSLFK
Description: Binding affinity to Haspin assessed as change in thermal denaturation at 10 uM by thermal stability shift assay. In a few lines:
as §1

The target in experiment [4] is Casein kinase II subunit alpha' (Homo sapiens) (UniProt P19784). The experiment in a line: Binding affinity to CK2alpha2 assessed as change in thermal denaturation at 10 uM by thermal stability shift assay. In a few lines:
as §1

Experiment [5] has as its target T2, Serine/threonine-protein kinase PLK4 (Homo sapiens) (UniProt O00444).
T2 sequence (whole entry): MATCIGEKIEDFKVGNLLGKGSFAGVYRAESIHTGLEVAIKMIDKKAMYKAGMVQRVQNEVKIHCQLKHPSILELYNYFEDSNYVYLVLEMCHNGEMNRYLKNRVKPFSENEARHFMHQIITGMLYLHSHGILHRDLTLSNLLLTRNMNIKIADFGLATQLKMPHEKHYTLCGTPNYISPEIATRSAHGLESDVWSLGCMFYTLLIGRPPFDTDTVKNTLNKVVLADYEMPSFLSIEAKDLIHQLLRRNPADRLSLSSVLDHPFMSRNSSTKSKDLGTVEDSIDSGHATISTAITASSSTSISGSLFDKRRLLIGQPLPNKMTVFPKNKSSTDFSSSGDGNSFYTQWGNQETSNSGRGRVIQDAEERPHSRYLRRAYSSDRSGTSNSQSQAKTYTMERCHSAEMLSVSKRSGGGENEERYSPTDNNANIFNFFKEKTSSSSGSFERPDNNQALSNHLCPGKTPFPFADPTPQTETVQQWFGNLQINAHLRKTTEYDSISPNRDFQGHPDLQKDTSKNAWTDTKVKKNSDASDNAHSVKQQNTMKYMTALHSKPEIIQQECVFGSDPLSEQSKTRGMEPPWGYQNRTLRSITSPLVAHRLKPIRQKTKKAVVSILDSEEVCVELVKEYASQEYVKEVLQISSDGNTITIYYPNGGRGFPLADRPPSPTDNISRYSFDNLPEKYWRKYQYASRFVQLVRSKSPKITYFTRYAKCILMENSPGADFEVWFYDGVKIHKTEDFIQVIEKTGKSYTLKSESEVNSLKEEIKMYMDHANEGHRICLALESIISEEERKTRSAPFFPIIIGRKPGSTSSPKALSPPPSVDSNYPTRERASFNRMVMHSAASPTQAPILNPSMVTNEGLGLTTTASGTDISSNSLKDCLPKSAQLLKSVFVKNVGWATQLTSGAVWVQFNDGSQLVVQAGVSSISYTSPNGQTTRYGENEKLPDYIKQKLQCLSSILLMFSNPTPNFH
The experiment in a line: Binding affinity to PLK4 assessed as change in thermal denaturation at 10 uM by thermal stability shift assay. A digest of the protocol: as §1

For experiment [6], the target named is Serine/threonine-protein kinase 33 (Homo sapiens) (UniProt Q9BYT3). Description: Binding affinity to STK33 assessed as change in thermal denaturation at 10 uM by thermal stability shift assay. A digest of the protocol: as §1
Experiment [7] addresses T3, Myosin light chain kinase family member 4 (Homo sapiens) (UniProt Q86YV6).
T3 sequence (whole entry): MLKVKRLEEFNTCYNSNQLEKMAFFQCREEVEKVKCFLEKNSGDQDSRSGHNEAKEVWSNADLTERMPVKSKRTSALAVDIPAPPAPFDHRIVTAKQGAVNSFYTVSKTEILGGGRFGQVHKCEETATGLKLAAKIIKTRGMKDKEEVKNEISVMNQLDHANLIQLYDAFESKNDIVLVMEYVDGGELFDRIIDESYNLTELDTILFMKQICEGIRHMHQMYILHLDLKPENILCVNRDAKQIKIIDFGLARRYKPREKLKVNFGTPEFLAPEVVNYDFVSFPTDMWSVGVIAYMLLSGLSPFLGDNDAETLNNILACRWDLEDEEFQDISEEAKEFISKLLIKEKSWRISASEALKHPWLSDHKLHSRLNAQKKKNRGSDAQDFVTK
Description: Binding affinity to SGK085 assessed as change in thermal denaturation at 10 uM by thermal stability shift assay. A digest of the protocol:
as §1

For experiment [8], the target named is Protein kinase C gamma type (Homo sapiens) (UniProt P05129). The experiment in a line: Binding affinity to PKCgamma assessed as change in thermal denaturation at 10 uM by thermal stability shift assay. In a few lines:
as §1

Sequence of Casein kinase II subunit alpha' (Homo sapiens) (P19784 whole entry, looked up): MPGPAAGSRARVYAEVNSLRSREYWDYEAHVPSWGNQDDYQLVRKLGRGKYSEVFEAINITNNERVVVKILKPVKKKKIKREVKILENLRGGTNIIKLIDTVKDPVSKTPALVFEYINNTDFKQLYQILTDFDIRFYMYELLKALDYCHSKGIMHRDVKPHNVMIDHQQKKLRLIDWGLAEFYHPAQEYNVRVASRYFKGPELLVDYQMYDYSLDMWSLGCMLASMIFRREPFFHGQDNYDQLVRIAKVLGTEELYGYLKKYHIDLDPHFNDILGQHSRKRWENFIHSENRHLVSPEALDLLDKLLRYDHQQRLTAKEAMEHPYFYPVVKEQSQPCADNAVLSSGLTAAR
Sequence of Glycogen synthase kinase-3 beta (Homo sapiens) (P49841 whole entry, looked up): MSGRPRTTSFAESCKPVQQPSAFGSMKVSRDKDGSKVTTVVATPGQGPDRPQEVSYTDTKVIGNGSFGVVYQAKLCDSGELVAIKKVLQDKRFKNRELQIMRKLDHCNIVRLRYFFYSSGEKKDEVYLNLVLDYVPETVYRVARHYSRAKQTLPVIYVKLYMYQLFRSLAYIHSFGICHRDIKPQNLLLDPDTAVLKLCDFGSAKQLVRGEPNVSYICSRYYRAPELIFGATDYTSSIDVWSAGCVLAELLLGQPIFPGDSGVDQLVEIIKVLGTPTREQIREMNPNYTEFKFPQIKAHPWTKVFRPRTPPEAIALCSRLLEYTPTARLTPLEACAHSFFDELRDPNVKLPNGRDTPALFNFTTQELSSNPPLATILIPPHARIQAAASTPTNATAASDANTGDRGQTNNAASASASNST
Sequence of Serine/threonine-protein kinase PLK1 (Homo sapiens) (P53350 whole entry): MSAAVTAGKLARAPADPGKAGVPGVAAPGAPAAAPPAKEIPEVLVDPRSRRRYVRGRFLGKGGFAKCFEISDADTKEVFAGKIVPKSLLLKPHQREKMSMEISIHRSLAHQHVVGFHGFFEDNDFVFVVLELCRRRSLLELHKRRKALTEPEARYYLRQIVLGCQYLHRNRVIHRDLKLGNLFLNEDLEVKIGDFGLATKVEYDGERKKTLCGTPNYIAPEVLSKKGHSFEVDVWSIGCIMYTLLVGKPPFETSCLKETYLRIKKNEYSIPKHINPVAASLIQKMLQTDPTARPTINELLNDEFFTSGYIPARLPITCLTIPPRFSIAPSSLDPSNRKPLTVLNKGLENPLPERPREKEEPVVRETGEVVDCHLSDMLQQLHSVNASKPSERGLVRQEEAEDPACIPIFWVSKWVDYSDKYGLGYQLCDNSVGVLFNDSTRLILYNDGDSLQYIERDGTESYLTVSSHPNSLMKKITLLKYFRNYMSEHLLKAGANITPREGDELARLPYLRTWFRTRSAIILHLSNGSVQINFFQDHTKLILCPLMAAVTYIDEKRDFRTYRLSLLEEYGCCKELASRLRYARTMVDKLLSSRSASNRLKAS
Sequence of Serine/threonine-protein kinase 33 (Homo sapiens) (Q9BYT3 whole entry, looked up): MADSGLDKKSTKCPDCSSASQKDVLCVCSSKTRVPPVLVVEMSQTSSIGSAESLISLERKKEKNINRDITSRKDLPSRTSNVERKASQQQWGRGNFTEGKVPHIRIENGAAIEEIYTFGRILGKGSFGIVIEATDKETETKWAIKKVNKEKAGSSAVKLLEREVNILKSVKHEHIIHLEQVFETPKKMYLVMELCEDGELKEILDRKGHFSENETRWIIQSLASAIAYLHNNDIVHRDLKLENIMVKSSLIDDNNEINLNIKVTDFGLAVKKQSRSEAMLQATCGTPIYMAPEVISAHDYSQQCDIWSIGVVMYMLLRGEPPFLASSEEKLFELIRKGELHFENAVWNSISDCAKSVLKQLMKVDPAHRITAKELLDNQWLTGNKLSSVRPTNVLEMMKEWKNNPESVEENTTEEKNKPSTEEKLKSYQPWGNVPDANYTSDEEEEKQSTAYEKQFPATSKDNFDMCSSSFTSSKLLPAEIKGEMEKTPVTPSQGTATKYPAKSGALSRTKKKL

The ΔTm is the change in melting temperature against a reference sample. In the case of `N#CC1c2c([nH]c3c(Cl)c(Cl)ccc23)C(=O)NC12CCCCC2` (racemic), the ΔTm was found to be 0.3 °C in experiment [1]; 2.6 °C in experiment [2]; 0 °C in experiment [3]; 1.2 °C in experiment [4]; 1.3 °C in experiment [5]; 0.5 °C in experiment [6]. Further, the thermal shift (ΔTm) in experiment [7] stood at 1.2 °C; in experiment [8] it was 1.3 °C.

As for `Cn1c2c(c3ccc(Cl)c(Cl)c31)C(C#N)C1(CCN(C(=O)OC(C)(C)C)CC1)NC2=O` (racemic), the thermal shift (ΔTm) in experiment [1] was 0.5 °C; in experiment [2], -0.2 °C; in experiment [3], 0.3 °C; in experiment [4], 0.3 °C; in experiment [5], 0.1 °C; in experiment [6], 0.3 °C. Also, the values for the ΔTm in experiment [7] and in experiment [8] were 0 °C and 0.2 °C, respectively.

Consider `CCC1(CC)NC(=O)c2c(c3ccc(Cl)c(Cl)c3n2C)C1C#N` (stereo not drawn), for which the ΔTm in experiment [1] stood at 0.9 °C; in experiment [2], 2 °C; in experiment [3], 0.4 °C; in experiment [4], 1 °C; in experiment [5] it was 4.6 °C; in experiment [6], 0.6 °C. The shift in melting temperature (ΔTm) was 0.4 °C in experiment [7] and 0.8 °C in experiment [8].

For the compound `Cn1c2c(c3ccccc31)C(C#N)C(C)(C)NC2=O` (stereo not drawn), the ΔTm worked out at 3.2 °C in experiment [1]; 1.8 °C in experiment [2]; 1.7 °C in experiment [3]; 0.7 °C in experiment [4]; 0.9 °C in experiment [5]; 1 °C in experiment [6]. For the same compound, the shift in melting temperature (ΔTm) in experiment [7] was found to be 1.7 °C; in experiment [8] it was 0.4 °C.

On to `CN1CCC2(CC1)NC(=O)c1c(c3ccc(Cl)c(Cl)c3n1C)C2C#N` (racemic), for which the ΔTm came out at 0.6 °C in experiment [1]; 2.2 °C in experiment [2]; 3.4 °C in experiment [3]; 2.7 °C in experiment [4]; 3.3 °C in experiment [5]; 2.2 °C in experiment [6]. In addition, the thermal shift (ΔTm) stood at 1.5 °C in experiment [7] and 3.9 °C in experiment [8].

For the compound `Cn1c2c(Cl)c(Cl)ccc2c2cc[nH]c(=O)c21`, the thermal shift (ΔTm) in experiment [1] came out at 1.6 °C; in experiment [2], 1.4 °C; in experiment [3], 3.4 °C; in experiment [4], 2 °C; in experiment [5] it was 1.7 °C; in experiment [6] it was 2.3 °C. Moreover, the thermal shift (ΔTm) in experiment [7] came to 6.4 °C; in experiment [8], 1.2 °C.

On to `CC(=O)NCC1c2c(n(C)c3c(Cl)c(Cl)ccc23)C(=O)NC1(C)C` (racemic), for which the ΔTm in experiment [1] was 0.7 °C; in experiment [2], 0.2 °C; in experiment [3], 0.3 °C; in experiment [4], 1 °C; in experiment [5], 1 °C; in experiment [6] it was 0.3 °C. Further, the ΔTm in experiment [7] stood at 0.6 °C; in experiment [8] it was 0 °C.

In the case of `Cn1c2c(c3ccc(Cl)c(Cl)c31)C(C#N)C1(CCOCC1)NC2=O` (stereo not drawn), the ΔTm in experiment [1] was 0.8 °C; in experiment [2] it was 3.4 °C; in experiment [3], 1.1 °C; in experiment [4], 1 °C; in experiment [5] it was 2.7 °C; in experiment [6], 0.7 °C. Moreover, the thermal shift (ΔTm) in experiment [7] amounted to 0.5 °C; in experiment [8] it was 1 °C.

With `CC1(C)NC(=O)c2[nH]c3c(Cl)c(Cl)ccc3c2C1C#N` (stereo not drawn), the ΔTm in experiment [1] worked out at 4 °C; in experiment [2] it was 4.7 °C; in experiment [3], 0.3 °C; in experiment [4], 1.9 °C; in experiment [5], 1.7 °C; in experiment [6], 1.1 °C. Also, the results for the ΔTm in experiment [7] and in experiment [8] were 3.1 °C and 0.7 °C, respectively.

As to `Cn1c2c(c3ccc(Cl)c(Cl)c31)C(C#N)C1(CCCC1)NC2=O` (stereo not drawn), the ΔTm is 1.3 °C in experiment [1]; 2.5 °C in experiment [2]; 0.1 °C in experiment [3]; 1 °C in experiment [4]; 2.5 °C in experiment [5]; 0.2 °C in experiment [6]. The ΔTm in experiment [7] was determined as 0.1 °C; in experiment [8], 0.5 °C.

Turning to `CCN1CCC2(CC1)NC(=O)c1c(c3ccc(Cl)c(Cl)c3n1C)C2C#N` (racemic), the ΔTm in experiment [1] came to 0.4 °C; in experiment [2] it was 1.5 °C; in experiment [3] it was 2.6 °C; in experiment [4], 1.8 °C; in experiment [5], 3.2 °C; in experiment [6], 2.1 °C. For the same compound, the figures for the thermal shift (ΔTm) in experiment [7] and in experiment [8] were 0 °C and 4.5 °C, respectively.

Consider `Cn1c2c(c3ccc(Cl)c(Cl)c31)C(C#N)C(C)(C)NC2=O` (stereo not drawn), for which the ΔTm was 4.9 °C in experiment [1]; 5.6 °C in experiment [2]; 0.9 °C in experiment [3]; 2.1 °C in experiment [4]; 5.1 °C in experiment [5]; 2.2 °C in experiment [6]. In addition, the ΔTm was determined as 2 °C in experiment [7] and 1.7 °C in experiment [8].

As to `Cn1c2c(Cl)c(Cl)ccc2c2cn[nH]c(=O)c21`, the thermal shift (ΔTm) came out at 3.1 °C in experiment [1]; 4.6 °C in experiment [2]; 3.2 °C in experiment [3]; 2.1 °C in experiment [4]; 1.5 °C in experiment [5]; 1.2 °C in experiment [6]. For the same compound, the ΔTm is 5.5 °C in experiment [7] and 1.2 °C in experiment [8].

Turning to `Cn1c2c(c3ccc(Cl)c(Cl)c31)C(C#N)C1(CCNCC1)NC2=O` (racemic), the ΔTm in experiment [1] stood at 1.4 °C; in experiment [2], 3.9 °C; in experiment [3], 5.6 °C; in experiment [4], 4.2 °C; in experiment [5] it was 6.8 °C; in experiment [6], 5.9 °C. The figures for the ΔTm in experiment [7] and in experiment [8] were 3.5 °C and 6.1 °C, respectively.

In the case of `Cn1c2c(c3ccc(Cl)c(Cl)c31)C(CN)C(C)(C)NC2=O` (racemic), the ΔTm was -0.6 °C in experiment [1]; 0.6 °C in experiment [2]; 1.8 °C in experiment [3]; 0.5 °C in experiment [4]; 2.7 °C in experiment [5]; 0.9 °C in experiment [6]. The values for the thermal shift (ΔTm) in experiment [7] and in experiment [8] were 0.2 °C and 1.7 °C, respectively.

As for `Cn1c2c(Cl)c(Cl)ccc2c2cc(N)[nH]c(=O)c21`, the ΔTm in experiment [1] was determined as 1.4 °C; in experiment [2] it was 2.9 °C; in experiment [3], 2.7 °C; in experiment [4], 3 °C; in experiment [5] it was 2 °C; in experiment [6], 0.4 °C. For the same compound, the ΔTm in experiment [7] amounted to 2.9 °C; in experiment [8], 0.2 °C.

The values above are taken from ChEMBL document CHEMBL1944596, “7,8-dichloro-1-oxo-β-carbolines as a versatile scaffold for the development of potent and selective kinase inhibitors with unusual binding modes” (J Med Chem, 2012).
